High-throughput results from PubChem.
Only some compounds are listed: those with a hit (about 4.8% of all), similar ones and a draw of the others.
CHOP UPR activ = activators of apoptotic arm of unfolded protein response (CHOP). CHO-CHOP luciferase reporter, UPR activation, luminescence; percent of tunicamycin response over DMSO baseline. activation, % at 10 µM. 0.34% of 330,000 active. AID 449763;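 active means at 10 µM dose, activation of 40% or more, normalized to positive control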
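Material: CHO-CHOP cells, stable luciferase reporter of PERK-eIF2a-CHOP signalling; quantity: 500 reporter cells seeded per well; buffer or medium: F12 medium containing 10% fetal bovine serum; compound: one dose, 10 µM in 0.5% DMSO; incubation: 6 h compound treatment, 37 °C; measured by: Steady-Glo luciferase luminescence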
SKKanGAS inh = inhibitors of SKKanGAS S. pyogenes growth in kanamycin (SK-promoter or general growth effect). BacTiter-Glo, 6 h. inhibition, % at 7.5 µM. 1.3% of 300,000 active;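 active means mean replicate score, as percent of positive control median, at least 50; inconclusive means mean below 50 but one replicate at or above 50; inactive means mean and every replicate below 50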;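 further: strain carries kanamycin resistance gene driven by streptokinase promoter and grows in 40 µg/ml kanamycin; loss of luminescence reflects streptokinase promoter inhibition or plain growth inhibition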
CSC inhib = blocks cancer stem cells | inhibition, % at 7.5 µM | cancer stem cell-like cells viability, luminescence | 1.1% of 300,000 active; in the data active means inhibition above about 75%; inconclusive means no clear call, values can overlap the other calls; tested in HMLE shEcad cells
UPR XBP1 act = adaptive UPR (XBP1) activation; activation, % at 20 µM; 0.33% of 330,000 active; CHO-XBP1 luciferase reporter, IRE1-XBP1 UPR activation, luminescence; percent of tunicamycin response, DMSO as zero;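 active means versus positive control, 20 µM dose yields 30% or more activation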
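Material: CHO cell line with stable XBP1 luciferase reporter; buffer or medium: F12 medium containing 10% fetal bovine serum; compound: single point, 20 µM final compound, 1% DMSO; incubation: 6 h treatment, 37 °C; measured by: glow luminescence from Steady-Glo reagent; evaluation: activation, % of tunicamycin; control set: tunicamycin high, DMSO low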
Mdm2 MdmX PPI = inhibitors of human Mdm2/MdmX interaction; inhibition, % at 8 µM; SaOS-2 split-luciferase Mdm2/MdmX complementation, luminescence; 3% of 330,000 active; O15151+Q00987;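 active means inhibition of at least 50% at 8 µM in the primary screen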
Target sequence (O15151 whole entry, looked up): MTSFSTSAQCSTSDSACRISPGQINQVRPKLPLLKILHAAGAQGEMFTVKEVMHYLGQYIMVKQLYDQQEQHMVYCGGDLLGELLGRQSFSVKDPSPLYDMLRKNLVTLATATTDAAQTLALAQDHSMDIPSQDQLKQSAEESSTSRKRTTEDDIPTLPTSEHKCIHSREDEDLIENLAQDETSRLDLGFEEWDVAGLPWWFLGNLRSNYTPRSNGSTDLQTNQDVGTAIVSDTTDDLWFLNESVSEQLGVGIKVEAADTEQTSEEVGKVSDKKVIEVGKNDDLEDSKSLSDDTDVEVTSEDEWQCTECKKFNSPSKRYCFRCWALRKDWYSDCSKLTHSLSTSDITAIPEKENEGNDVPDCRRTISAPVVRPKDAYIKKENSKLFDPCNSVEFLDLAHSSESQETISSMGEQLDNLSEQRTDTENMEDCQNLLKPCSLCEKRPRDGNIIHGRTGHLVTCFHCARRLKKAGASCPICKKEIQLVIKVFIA
Target sequence (Q00987 whole entry, looked up): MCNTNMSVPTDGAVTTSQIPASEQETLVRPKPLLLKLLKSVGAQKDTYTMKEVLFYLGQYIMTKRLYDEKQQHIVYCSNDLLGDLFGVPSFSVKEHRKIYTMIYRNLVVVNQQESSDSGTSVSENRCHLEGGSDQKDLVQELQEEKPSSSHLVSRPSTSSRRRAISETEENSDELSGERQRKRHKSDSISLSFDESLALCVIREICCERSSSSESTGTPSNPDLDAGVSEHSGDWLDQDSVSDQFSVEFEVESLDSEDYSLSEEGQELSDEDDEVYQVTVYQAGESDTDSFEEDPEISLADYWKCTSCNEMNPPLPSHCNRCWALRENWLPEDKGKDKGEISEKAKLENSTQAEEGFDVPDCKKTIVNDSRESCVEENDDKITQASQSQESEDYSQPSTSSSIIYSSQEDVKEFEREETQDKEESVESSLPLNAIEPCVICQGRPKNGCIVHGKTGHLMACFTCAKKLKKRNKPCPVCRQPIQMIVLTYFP
Beta cell apopt = beta cell apoptosis inhibition | INS-1E cytokine-induced death, ATP luminescence, 48 h; percent of positive-control rescue, neutral wells zero | protection from apoptosis, % (test concentration not listed) | 0.8% of 300,000 active;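 active means Every replicate reaches about 75%, or at least half do and their mean reaches it too, limit read from the data; inconclusive means At least half of replicates reach the limit but their mean does not; inactive means Under half of replicates reach the limit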;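 further: higher means more ATP so stronger rescue from cytokine killing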
Mdm2 MdmX conf = human Mdm2/MdmX binding inhibition, confirmed. shares compounds with Mdm2 MdmX PPI. luminescent assay. inhibition, % at 8 µM. 55% of 10,000 active. AID 489028; in the data active means inhibition above about 40%
FLuc counter = full-length luciferase inhibition in Mdm2/MdmX counter-screen. shares compounds with Mdm2 MdmX PPI. SaOS-2 full-length luciferase counterscreen, luminescence. inhibition, % at 8 µM. 77% of 6,200 active;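 active means mean inhibition at 8 µM reaching about 37%, which flags the compound as non-specific, limit read from the data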;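 further: p53-null SaOS-2 cells with luciferase driven by a doxycycline-inducible promoter; compound on cells about two nights before reading with doxycycline added after day one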
A number is an active result; . = inactive; ? = inconclusive; / = no result shown.

SMILES	CHOP UPR activ	SKKanGAS inh	CSC inhib	UPR XBP1 act	Mdm2 MdmX PPI	Beta cell apopt	Mdm2 MdmX conf	FLuc counter
OCCCNc1cc(-c2ccnc(Nc3cccc(Cl)c3)n2)ccn1	.	.	.	.	100	.	100	50
CN(C)c1ccc(/C=C2/SC(=O)N(CCN=C3NS(=O)(=O)c4ccccc43)C2=O)cc1	.	.	.	.	60	.	.	/
CCN(Cc1ccc(OC)c(F)c1)C(=O)CCl	.	.	.	.	89	.	63	.
O=C(/C=C/c1cccs1)c1cc(Br)ccc1OC(=O)N1CCOCC1	.	.	.	.	53.0	.	.	/
Cc1cc(NC(c2cccnc2)c2ccc3cccnc3c2O)no1 (stereo unspecified)	.	.	/	.	74	104	68	40
COc1cc2c(cc1OC)C(C)N(C(=O)c1c(C)noc1C)CC2 (stereo unspecified)	.	.	.	.	.	.	/	/
Cc1oc2c(Cl)c(Cl)c(O)c(CN(C)C)c2c1C(=O)c1ccc(Cl)cc1	.	.	.	.	59	.	66	.
CC1(C)Cc2c(sc(NC(=O)C(=O)N3CCCC3)c2C#N)CO1	.	.	.	.	.	.	/	/
Cc1ccc(-n2nc3c(N4CCC(C(=O)N5CCN(C)CC5)CC4)nnc(C)c3c2C)cc1	.	.	.	.	.	.	/	/
CN[C@H]1CC[C@@H](c2ccc(Cl)c(Cl)c2)c2ccccc21	.	.	/	.	69	/	.	/
Cc1cccc(C)c1NC(=O)CNC(=O)Cn1nc(C)c(C)c(C#N)c1=O	.	.	.	.	.	.	/	/
COc1ccc([C@H]2CC(=O)C=C(c3cc(C(F)(F)F)cc(C(F)(F)F)c3)C2)cc1	.	/	.	.	.	.	/	/
COC(=O)C1=C(C)N(Cc2ccccc2)C(=NCc2ccco2)N[C@H]1c1cccc(F)c1	.	/	/	.	.	.	/	/
O=[N+]([O-])c1cc(S(=O)(=O)N2CCCC2)ccc1O	.	.	.	.	.	.	/	/
O=C(CSc1nnc2c3ccccc3c3ccccc3c2n1)Nc1ccccc1F	.	.	.	.	75.7	.	.	/
COc1cccc(Sc2nc(-c3ccccc3)ncc2S(C)(=O)=O)c1	.	.	/	.	62	/	.	/
O=C(NCc1ccc(F)cc1)c1ccc2c(c1)S(=O)(=O)c1ccccc1C2=O	.	.	.	.	.	.	/	/
Cc1ccc2c(c1)Oc1ccc([N+](=O)[O-])cc1C(=O)N2	.	.	.	.	.	.	/	/
Cc1cc(C(C)(C)C)ccc1OC(=O)C1=CC=CN2CCS(=O)(=O)N=C12	.	/	/	.	.	/	/	/
CC1(C)CC2CC(C)(CN2C(=O)COC(=O)c2cccc([N+](=O)[O-])c2)C1 (stereo unspecified)	.	/	.	.	.	.	/	/
Brc1nc(-c2ccccc2)nc(-c2ccccc2)c1Br	.	.	.	.	79	.	.	/
N/C(=N\OC(=O)c1cc([N+](=O)[O-])ccc1Cl)c1ccccn1	.	.	.	.	.	.	/	/
O=C(c1cc(S(=O)(=O)N2CCOCC2)ccc1F)N(CCc1ccccc1)Cc1ccccc1	.	.	/	.	.	.	/	/
Cc1ccc(N(CC(=O)NC2CCCC2)C(=O)c2nsc(Cl)c2Cl)cc1	.	.	.	.	.	.	/	/
CC(C)C(=O)NC(c1ccccc1)c1cc([N+](=O)[O-])c2cccnc2c1O (stereo unspecified)	.	84	147	.	81	91	72	42
SMILES	CHOP UPR activ	SKKanGAS inh	CSC inhib	UPR XBP1 act	Mdm2 MdmX PPI	Beta cell apopt	Mdm2 MdmX conf	FLuc counter
Fc1ccccc1/C=N/NC(=S)Nc1ccc(Cl)cc1Cl	.	.	.	.	80.0	.	72.0	89.8
CC1CC(=O)Nc2ccccc2N1C(=O)CSc1ccc2ccccc2n1 (stereo unspecified)	.	/	.	.	.	.	/	/
CCOc1cc(/C=C\[N+](=O)[O-])ccc1OCC(=O)Nc1ccccc1C	.	58	76	.	96	80	100	51
CCC(C)Oc1cc(-c2ccnc(Nc3cccc(Cl)c3)n2)ccn1 (stereo unspecified)	.	.	.	.	95	.	73	.
CC(C)Cc1nnc(NC(=O)CC(=O)Nc2ccccc2C(=O)O)s1	.	.	.	.	.	.	/	/
O=C(COc1cc2oc(=O)cc(-c3ccccc3)c2cc1Cl)NCc1ccccn1	.	.	.	.	.	.	/	/
O=C1CC(/C=C/c2ccc([N+](=O)[O-])cc2)=Nc2ccccc2N1	.	.	.	.	52.9	.	.	60.6
Cc1c(O)ccc(C(=O)CN2CCN(c3ccc(F)cc3)CC2)c1O	.	.	.	.	.	.	/	/
CCN(CC)S(=O)(=O)c1ccc(OC(C)C)c(NC(=O)c2c3c(nc4ccccc24)CCN(Cc2ccccc2)C3)c1	.	.	/	.	54.9	.	53.8	79.9
COc1cc(C(=O)Nc2nc(C)c(Cc3ccc4c(c3)OCO4)s2)cc(OC)c1OC	.	.	.	.	79	.	67	76
COc1ccc2c(c1)-c1c(ssc1=S)C(C)(C)N2S(=O)(=O)c1ccc(C)cc1	.	.	.	.	58.0	.	46.1	61.3
CC(C)n1cc(/C=C2/NC(=O)N(c3cccc(Cl)c3)C2=O)c2ccccc21	.	.	.	.	62.2	/	65.3	43.1
CC(C)(C)C(=O)/C(=C\c1ccc([N+](=O)[O-])cc1)n1cncn1	.	.	118.8	.	99.4	112.0	100.1	.
CC1(C)C[C@@H](O)[C@]2(C)CC[C@]3(C)C(=CCC4[C@@]5(C)CC[C@H](O)[C@](C)(CO)C5CC[C@]43C)[C@@H]2C1 (stereo partly specified)	.	/	/	.	77	/	.	/
CCCCCOC(=O)c1[nH]c2c(c1C)C(=O)CC(c1ccco1)C2 (stereo unspecified)	.	.	.	.	64.6	.	51.5	88.6
Cc1ccc(NC(=O)CCn2c(=O)c3cccn3c3ccccc32)cc1C	.	.	.	.	.	.	/	/
CCOc1cc(/C=N\Nc2ncc(F)c(N3CCOCC3)n2)ccc1Oc1nc(Cl)ncc1F	.	.	.	.	.	.	/	/
NC(=O)c1sc2nc3c(c(-c4ccco4)c2c1N)CCC3	.	.	.	.	76.9	.	55.0	.
Cc1ccc(CC(=O)Nc2nnc(-c3ccc(F)cc3)o2)c(C)c1	.	.	.	.	.	.	/	/
COc1ccc(C2(C)NC(=O)N(CC(=O)NC(C)c3ccc(CC(C)C)cc3)C2=O)cc1 (stereo unspecified)	.	.	.	.	.	.	/	/
COc1cc(C)c(NC(=O)c2cc(C3CC3)nc3c2cnn3C(C)C)cc1OC	.	/	.	.	.	.	/	/
COC(=O)C1=C(C)N(Cc2ccccc2)C(=NCc2ccc(OC)cc2)N[C@H]1c1cccc(F)c1	.	.	.	.	87.5	.	46.7	56.7
O=C(/C=C/c1ccccc1)NC(NC(=S)Nc1ccc(Cl)cc1)C(Cl)(Cl)Cl (stereo unspecified)	.	63.3	.	.	60.0	.	62.1	.
CCc1ccccc1N(C(=O)c1snc(C(N)=O)c1N)C(C(=O)NCC1CCCO1)c1c[nH]c2ccccc12 (stereo unspecified)	.	.	.	.	.	.	/	/
